Laboratory results from ChEMBL document CHEMBL3244395, “Antimycotic imidazoles. 2. Synthesis and antifungal properties of esters of 1-[2-hydroxy(mercapto)-2-phenylethyl]-1H-imidazoles” (J Med Chem, 1978).

Experiments:
Nannizzia gypsea = assay: Antifungal activity against Microsporum gypseum assessed as lowest concentration required for total inhibition broth dilution assay; format: functional; settings: read-out: MIC100
Summary of the method: (§1)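 Broth dilution against dermatophytes, C. albicans ATCC 10231 and 14053, and C. neoformans. The end point is the lowest concentration with total inhibition. "<" marks the lowest level tested, and ">" marks partial growth at that dilution.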

[1] = test system: Trichophyton mentagrophytes; assay: Antifungal activity against Trichophyton mentagrophytes assessed as lowest concentration required for total inhibition broth dilution assay; format: functional; settings: read-out: MIC100; summary of the method: as §1
Candida albicans [2] = assay: Antifungal activity against Candida albicans ATCC 10231 assessed as lowest concentration required for total inhibition by broth dilution assay; format: functional; settings: read-out: MIC100; summary of the method: as §1
Candida albicans [3] = assay: Antifungal activity against Candida albicans ATCC 14053 assessed as lowest concentration required for total inhibition by broth dilution assay; format: functional; settings: read-out: MIC100; summary of the method: as §1
[4] = Lipophilic-hydrophilic balance, Rm of the compound assessed as change in compound Rm to miconazole Rm by reverse-phase TLC method; format: physicochemical; settings: silicone oil-impregnated silica gel, MeCN-H2O-AcOH
Epidermophyton floccosum = assay: Antifungal activity against Epidermophyton floccosum assessed as lowest concentration required for total inhibition broth dilution assay; format: functional; settings: read-out: MIC100; summary of the method: as §1
Cryptococcus neoformans = assay: Antifungal activity against Cryptococcus neoformans assessed as lowest concentration required for total inhibition by broth dilution assay; format: functional; settings: read-out: MIC100; summary of the method: as §1

MIC (Nannizzia gypsea) [µg/mL] | MIC [1] [µg/mL] | MIC (Candida albicans [2]) [µg/mL] | MIC (Candida albicans [3]) [µg/mL] | deltaRm [4] | MIC (Epidermophyton floccosum) [µg/mL] | MIC (Cryptococcus neoformans) [µg/mL] | SMILES
30 | 30 | 100 | 100 | -0.43 | < 0.1 | < 1 | O=C(Cc1ccccc1)SC(Cn1ccnc1)c1ccc(Cl)cc1Cl.O=[N+]([O-])O (configuration not stated)
100 | 30 | 100 | 100 | -0.41 | < 0.1 | 3 | O=C(Cc1ccc(Cl)cc1)OC(Cn1ccnc1)c1ccc(Cl)cc1Cl.O=[N+]([O-])O (configuration not stated)
30 | 30 | 100 | 100 |  | < 0.1 | < 1 | O=C(Cc1ccc(F)cc1)SC(Cn1ccnc1)c1ccc(Cl)cc1Cl.O=[N+]([O-])O (configuration not stated)
30 | 10 | 10 | 10 | -0.08 | < 0.1 | < 1 | O=C(/C=C/c1ccccc1)SC(Cn1ccnc1)c1ccc(Cl)cc1Cl.O=[N+]([O-])O (configuration not stated)
10 | 10 | > 300 | > 300 |  | < 0.1 | < 1 | O=C(/C=C/c1ccc(Cl)cc1)OC(Cn1ccnc1)c1ccc(Cl)cc1Cl.O=[N+]([O-])O (configuration not stated)
100 | 100 | 300 | 300 |  | 1 | 10 | CC(=O)SC(Cn1ccnc1)c1ccc(Cl)cc1Cl.O=[N+]([O-])O (configuration not stated)
30 | 30 | 100 | 100 | -0.16 | < 0.1 | 3 | CCCCCCC(=O)OC(Cn1ccnc1)c1ccc(Cl)cc1Cl.O=[N+]([O-])O (configuration not stated)
10 | 10 | 10 | 10 | 0.16 | 1 | 3 | CC(C)(C)c1ccc(C(=O)OC(Cn2ccnc2)c2ccc(Cl)cc2Cl)cc1.O=C(O)C(=O)O (configuration not stated)
30 | 10 | 30 | 30 | -0.14 | < 0.1 | < 0.3 | CCCCOC(=O)SC(Cn1ccnc1)c1ccc(Cl)cc1Cl.O=[N+]([O-])O (configuration not stated)
30 | 30 | 300 | 300 | -0.24 | < 0.1 | 3 | O=C(OC(Cn1ccnc1)c1ccc(Cl)cc1Cl)c1ccc(Cl)cc1Cl.O=[N+]([O-])O (configuration not stated)
3 | 10 | 30 | 30 | 0.22 | 0.3 | 3 | CCCCCOC(=S)SC(Cn1ccnc1)c1ccc(Cl)cc1.O=C(O)C(=O)O (configuration not stated)
30 | 10 | 10 | 10 | -0.09 | < 0.1 | < 1 | Cc1ccc(C(=O)SC(Cn2ccnc2)c2ccc(Cl)cc2Cl)cc1.O=[N+]([O-])O (configuration not stated)
10 | 10 | 100 | 30 | -0.14 | < 0.1 | < 0.3 | CC(C)OC(=S)SC(Cn1ccnc1)c1ccc(Cl)cc1Cl.O=[N+]([O-])O (configuration not stated)
10 | 10 | 300 | 30 | 0.4 | < 0.1 | 3 | CCCCCCCCOC(=O)OC(Cn1ccnc1)c1ccc(Cl)cc1Cl.O=[N+]([O-])O (configuration not stated)
30 | 30 | 300 | 300 |  | < 0.1 | 3 | CCCSC(=O)OC(Cn1ccnc1)c1ccc(Cl)cc1Cl.O=C(O)C(=O)O (configuration not stated)
> 30 | 30 | 100 | 100 |  | < 0.1 | < 1 | O=C(Cc1ccc(Cl)cc1)SC(Cn1ccnc1)c1ccc(Cl)cc1Cl.O=[N+]([O-])O (configuration not stated)
